Measurements from ChEMBL document CHEMBL1136016, “Synthesis, biological activity, and molecular modeling investigation of new pyrazolo[4,3-e]-1,2,4-triazolo[1,5-c]pyrimidine derivatives as human A(3) adenosine receptor antagonists” (J Med Chem, 2002).
Each block holds one molecule with its values, some of them ahead of it.

Legend:
Adenosine receptor A3 [1] = molecular target: T1, Adenosine receptor A3 (Homo sapiens, UniProt P0DMS8); experiment: Displacement of [3H]MRE3008-F20 from human Adenosine A3 receptor expressed in HEK cells; range 0.71-0.91; format: cell-based, HEK293
T1 sequence (P0DMS8 whole entry): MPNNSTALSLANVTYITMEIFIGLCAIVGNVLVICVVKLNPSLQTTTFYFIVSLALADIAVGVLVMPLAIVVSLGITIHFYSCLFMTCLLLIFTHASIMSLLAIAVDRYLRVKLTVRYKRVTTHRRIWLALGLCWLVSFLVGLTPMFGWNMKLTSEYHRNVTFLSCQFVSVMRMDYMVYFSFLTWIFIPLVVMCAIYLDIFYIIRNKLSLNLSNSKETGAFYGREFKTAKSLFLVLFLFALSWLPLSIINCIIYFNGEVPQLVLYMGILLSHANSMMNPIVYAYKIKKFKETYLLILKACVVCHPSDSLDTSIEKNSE

[2] = molecular target: Adenosine receptors; A2b & A3 (Homo sapiens) (UniProt P29275+P0DMS8); experiment: Selectivity ratio (h2B/hA3); format: protein assay
[3] = molecular target: Adenosine receptors; A1 & A3 (Homo sapiens) (UniProt P30542+P0DMS8); experiment: Selectivity ratio (hA1/hA3); format: protein assay
Adenosine receptor A2a [4] = molecular target: T2, Adenosine receptor A2a (Homo sapiens, UniProt P29274); experiment: Displacement of [3H]SCH-58261 from human Adenosine A2A receptor expressed in HEK293 cells; range 140-186; format: cell-based
T2 sequence (P29274 whole entry): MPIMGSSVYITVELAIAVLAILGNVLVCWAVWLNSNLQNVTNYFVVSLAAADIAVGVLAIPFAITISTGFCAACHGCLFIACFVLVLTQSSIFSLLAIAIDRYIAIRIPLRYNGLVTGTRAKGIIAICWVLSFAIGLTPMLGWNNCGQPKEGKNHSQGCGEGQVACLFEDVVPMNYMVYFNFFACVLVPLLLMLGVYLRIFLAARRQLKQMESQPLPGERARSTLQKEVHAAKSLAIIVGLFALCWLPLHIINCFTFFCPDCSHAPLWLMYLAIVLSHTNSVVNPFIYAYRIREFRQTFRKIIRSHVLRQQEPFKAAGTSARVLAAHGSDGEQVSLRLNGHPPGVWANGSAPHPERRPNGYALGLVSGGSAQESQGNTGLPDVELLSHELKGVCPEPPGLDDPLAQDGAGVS

Adenosine receptor A1 [5] = molecular target: T3, Adenosine receptor A1 (Homo sapiens, UniProt P30542); experiment: Displacement of [3H]DPCPX from human Adenosine A1 receptor expressed in CHO cells; range 406-616; format: cell-based
T3 sequence (P30542 whole entry): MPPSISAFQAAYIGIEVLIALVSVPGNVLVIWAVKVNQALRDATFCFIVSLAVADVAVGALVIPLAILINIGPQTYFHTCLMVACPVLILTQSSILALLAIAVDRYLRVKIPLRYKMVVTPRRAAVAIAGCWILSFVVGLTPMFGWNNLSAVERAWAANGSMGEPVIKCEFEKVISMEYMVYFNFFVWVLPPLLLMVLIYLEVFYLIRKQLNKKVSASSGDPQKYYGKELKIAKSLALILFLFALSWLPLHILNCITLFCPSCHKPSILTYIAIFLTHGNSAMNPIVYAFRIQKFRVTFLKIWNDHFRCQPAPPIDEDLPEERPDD

Adenosine receptor A2b [6] = molecular target: T4, Adenosine receptor A2b (Homo sapiens, UniProt P29275); experiment: Displacement of [3H]DPCPX from human Adenosine A2B receptor expressed in HEK293 cells; range 213-296; format: cell-based
T4 sequence (P29275 whole entry): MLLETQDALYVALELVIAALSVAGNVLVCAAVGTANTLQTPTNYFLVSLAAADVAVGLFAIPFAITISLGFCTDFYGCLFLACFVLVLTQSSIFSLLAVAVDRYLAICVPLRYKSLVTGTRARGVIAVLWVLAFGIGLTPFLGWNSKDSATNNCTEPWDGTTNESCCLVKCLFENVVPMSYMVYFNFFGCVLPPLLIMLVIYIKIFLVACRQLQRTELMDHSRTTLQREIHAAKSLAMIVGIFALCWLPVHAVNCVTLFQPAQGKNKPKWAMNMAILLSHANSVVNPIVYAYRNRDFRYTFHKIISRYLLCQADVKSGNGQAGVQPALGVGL
How it was run: (§1)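 Competition binding on membranes of HEK-293 cells carrying recombinant human A2B receptor. Incubation 60 min at 25 °C in 50 mM Tris HCl pH 7.4 with 10 mM MgCl2, 1 mM EDTA, 0.1 mM benzamidine and 2 IU/mL adenosine deaminase. Radioligand 40 nM [3H]DPCPX, at least six to eight test concentrations. NECA defined nonspecific binding. Bound ligand separated on glass-fibre filters and counted; n = 3-6.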

Adenosine receptor A3 [7] = molecular target: T1, Adenosine receptor A3; experiment: Inhibition of IB-MECA agonist-mediated cAMP production in CHO cell membranes expressing human Adenosine A3 receptor; range 5.5-10.9; format: functional, cell-based
How it was run: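 Human A3-CHO membranes (in 50 mM Tris HCl, 10 mM MgCl2, 1 mM EDTA, pH 7.4) were preincubated for 10 min at 37 °C with 5 µM GTP, 0.5 mM Ro 20-1724 and 2.0 IU/mL adenosine deaminase. IB-MECA (100 nM) or antagonist was then added with 1 mM ATP and forskolin for 10 min. The reaction was stopped by 2 min boiling. cAMP was measured by [3H]cAMP competitive protein binding using beef adrenal binding protein, 150 min at 4 °C.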

Adenosine receptor A1 [8] = molecular target: T3, Adenosine receptor A1; experiment: Displacement of [3H]DPCPX from human Adenosine A1 receptor expressed in CHO cells; range 330-478; format: cell-based
How it was run: (§2)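 Human recombinant A1 receptor in CHO cell membranes, resuspended in 50 mM Tris HCl pH 7.4. Displacement run 120 min at 25 °C with 1 nM [3H]DPCPX, 50 µg protein per assay, and at least six to eight test concentrations. Nonspecific binding defined with CHA. Bound and free separated on glass-fiber filters; filter radioactivity counted. n = 3-6.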

Adenosine receptor A2a [9] = molecular target: T2, Adenosine receptor A2a; experiment: Displacement of [3H]SCH-58261 from human Adenosine A2A receptor expressed in HEK293 cells; range 24-48; format: cell-based
Adenosine receptor A2b [10] = molecular target: T4, Adenosine receptor A2b; experiment: Displacement of [3H]DPCPX from human Adenosine A2B receptor expressed in HEK293 cells; range 115-161; format: cell-based
How it was run: (§3)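 HEK-293 membranes expressing the human receptor were incubated 60 min at 25 °C. Six to eight test concentrations were used. Nonspecific binding was set with NECA. n = 3-6.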

Adenosine receptor A3 [11] = molecular target: T1, Adenosine receptor A3; experiment: biochemical
Adenosine receptor A2b [12] = molecular target: T4, Adenosine receptor A2b; experiment: Displacement of [3H]DPCPX from human Adenosine A2B receptor expressed in HEK293 cells; range 49-77; format: cell-based; how it was run: as §1
Adenosine receptor A3 [13] = molecular target: T1, Adenosine receptor A3; experiment: Displacement of [3H]MRE3008-F20 from human Adenosine A3 receptor expressed in HEK cells; range 0.61-0.83; format: cell-based, HEK293
Adenosine receptor A1 [14] = molecular target: T3, Adenosine receptor A1; experiment: Displacement of [3H]DPCPX from human Adenosine A1 receptor expressed in CHO cells; range 245-370; format: cell-based
Adenosine receptor A2a [15] = molecular target: T2, Adenosine receptor A2a; experiment: Displacement of [3H]SCH-58261 from human Adenosine A2A receptor expressed in HEK293 cells; range 103-142; format: cell-based
Adenosine receptor A2b [16] = molecular target: T4, Adenosine receptor A2b; experiment: Displacement of [3H]DPCPX from human Adenosine A2B receptor expressed in HEK293 cells; range 116-134; format: cell-based
How it was run: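 Membranes from HEK-293 cells with human recombinant A2B receptor. Incubation 60 min at 25 °C in 50 mM Tris HCl, 10 mM MgCl2, 1 mM EDTA, 0.1 mM benzamidine, pH 7.4, with 2 IU/mL adenosine deaminase and 40 nM [3H]DPCPX. At least six to eight test concentrations. Nonspecific binding defined with NECA. n = 3-6.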

Adenosine receptor A1 [17] = molecular target: T3, Adenosine receptor A1; experiment: Displacement of [3H]DPCPX from human Adenosine A1 receptor expressed in CHO cells; range 156-258; format: cell-based
Adenosine receptor A2a [18] = molecular target: T2, Adenosine receptor A2a; experiment: Displacement of [3H]SCH-58261 from human Adenosine A2A receptor expressed in HEK293 cells; range 71-111; format: cell-based
Adenosine receptor A3 [19] = molecular target: T1, Adenosine receptor A3; experiment: biochemical; remark: listed apart in the source
Adenosine receptor A2b [20] = molecular target: T4, Adenosine receptor A2b; experiment: Displacement of [3H]-DPCPX from human Adenosine A2B receptor expressed in HEK293 cells; range 206-282; format: cell-based; how it was run: as §1
Adenosine receptor A2a [21] = molecular target: T2, Adenosine receptor A2a; experiment: Displacement of [3H]SCH-58261 from human Adenosine A2A receptor expressed in HEK293 cells; range 40-96; format: cell-based
Adenosine receptor A3 [22] = molecular target: T1, Adenosine receptor A3; experiment: Displacement of [3H]MRE3008-F20 from human Adenosine A3 receptor expressed in HEK cells; range 0.10-0.18; format: cell-based, HEK293
Adenosine receptor A1 [23] = molecular target: T3, Adenosine receptor A1; experiment: Displacement of [3H]DPCPX from human Adenosine A1 receptor expressed in CHO cells; range 724-889; format: cell-based; how it was run: as §2
Adenosine receptor A3 [24] = molecular target: T1, Adenosine receptor A3; experiment: biochemical; remark: listed apart in the source
Adenosine receptor A2b [25] = molecular target: T4, Adenosine receptor A2b; experiment: Displacement of [3H]DPCPX from human Adenosine A2B receptor expressed in HEK293 cells; range 37-63; format: cell-based; how it was run: as §3
Adenosine receptor A2a [26] = molecular target: T2, Adenosine receptor A2a; experiment: Displacement of [3H]SCH-58261 from human Adenosine A2A receptor expressed in HEK293 cells; range 511-648; format: cell-based

SMILES: COc1cccc(NC(=O)Nc2nc3nn(C)cc3c3nc(-c4ccco4)nn23)c1
- Ki (Adenosine receptor A3 [1]): 0.8 nM
- Ratio [2]: 313
- Ratio [3]: 625
- Ki (Adenosine receptor A2a [4]): 160 nM
- Ki (Adenosine receptor A1 [5]): 500 nM
- Ki (Adenosine receptor A2b [6]): 251 nM
- IC50 (Adenosine receptor A3 [7]): 7.8 nM

SMILES: CCCCn1cc2c(nc(NC(=O)Nc3ccccc3OC)n3nc(-c4ccco4)nc23)n1
- Ki (Adenosine receptor A2b [16]): 125 nM
- Ki (Adenosine receptor A1 [17]): 200 nM
- Ratio [2]: 219
- Ratio [3]: 351
- Ki (Adenosine receptor A2a [18]): 91 nM
- Ki (Adenosine receptor A3 [19]): 0.57 nM

SMILES: CCn1cc2c(nc(NC(=O)Nc3ccc4c(c3)OCO4)n3nc(-c4ccco4)nc23)n1
- Ki (Adenosine receptor A1 [23]): 802 nM
- Ratio [2]: 178
- Ratio [3]: 2970
- Ki (Adenosine receptor A3 [24]): 0.27 nM
- Ki (Adenosine receptor A2b [25]): 48 nM
- Ki (Adenosine receptor A2a [26]): 576 nM

Next, values leading:

- Ki (Adenosine receptor A1 [8]): 400 nM
- Ki (Adenosine receptor A2a [9]): 34 nM
- Ki (Adenosine receptor A2b [10]): 136 nM
- Ki (Adenosine receptor A3 [11]): 0.51 nM
- Ratio [2]: 267
- Ratio [3]: 784
SMILES: CCCn1cc2c(nc(NC(=O)Nc3ccc(C(F)(F)F)cc3)n3nc(-c4ccco4)nc23)n1

- Ki (Adenosine receptor A2b [12]): 61 nM
- Ki (Adenosine receptor A3 [13]): 0.71 nM
- Ki (Adenosine receptor A1 [14]): 300 nM
- Ratio [2]: 86
- Ratio [3]: 423
- Ki (Adenosine receptor A2a [15]): 121 nM
SMILES: CCCn1cc2c(nc(NC(=O)Nc3ccccc3Cl)n3nc(-c4ccco4)nc23)n1

- Ki (Adenosine receptor A2b [20]): 241 nM
- Ki (Adenosine receptor A2a [21]): 62 nM
- Ki (Adenosine receptor A3 [22]): 0.15 nM
- Ratio [2]: 1610
- Ratio [3]: 1170
SMILES: CCCn1cc2c(nc(NC(=O)Nc3ccccc3)n3nc(-c4ccco4)nc23)n1
